For assay [1], the system named is Mus musculus. The assay can be described thus: Antinociceptive activity against icv dosed ICR-CD1 mouse by radiant heat tail flick test. It is filed as functional. The procedure, abridged: (§1)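 Male ICR-CD1 mice (17–25 g), single i.c.v. or i.t. injection; tail-flick latency to radiant heat. Antinociception as %MPE = (Test − Control)/(10 − Control) × 100. Dose-response curves from at least three groups of 8–10 mice, each mouse used once; ED50 with 95% C.I. in pmol/mouse.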
In general terms: Thermal pain tests record how soon the animal reacts.

Assay [2] concerns Mus musculus. As to the kind of experiment: Reduction in tolerance acquisition in ICR-CD1 mouse assessed as compound antinociception effect at 125 to 2500 pmol intrathecally administered on day 1 and repeated on day 2 measured on day 2 by radiant heat tail flick test. Type of assay: functional. Also noted: scale not given: the % may be the effect or the level left.
The test system of assay [3] is Mus musculus. The assay can be described thus: Ratio of ED50 for antinociception activity in icv dosed ICR-CD1 mouse to ED50 for antinociception activity in intrathecally dosed ICR-CD1 mouse by radiant heat tail flick test. Type of assay: functional. The procedure, abridged: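 ED50 values (pmol/mouse) come from radiant-heat tail-flick dose-response curves in male ICR-CD1 mice after i.c.v. or i.t. injection, with %MPE read-out and at least three groups of 8–10 mice per curve. The ratio is i.c.v. ED50 divided by i.t. ED50.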

Assay [4] deals with Mus musculus. The assay can be described thus: Reduction in tolerance acquisition in ICR-CD1 mouse assessed as compound antinociception effect at 125 to 2500 pmol intrathecally administered on day 1 and repeated on day 2 measured on day 1 by radiant heat tail flick test. It is filed as functional. Also noted: scale not given: the % may be the effect or the level left.
The subject of assay [5] is Mus musculus. As to the kind of experiment: Reduction in tolerance acquisition in ICR-CD1 mouse assessed as compound antinociception effect at 125 to 2500 pmol, icv administered on day 1 and repeated on day 2 measured on day 1 by radiant heat tail flick test. It is filed as functional. Also noted: scale not given: the % may be the effect or the level left. The procedure, abridged: (§2)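 Tolerance test in male ICR-CD1 mice given i.c.v. The highest dose of the day-1 dose-response curve is given on day 1 and repeated 24 h later in the same mice. Radiant-heat tail-flick %MPE is recorded each day, and mice with no significant day-to-day difference are classed as not tolerant.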

Assay [6] addresses Cannabinoid receptor 1/Mu-type opioid receptor (Homo sapiens) (UniProt P21554+P35372). As to the kind of experiment: Induction of human MOPR/CB1receptor internalization transiently expressed in HEK293 cells at 1 uM after 30 mins by immunofluorescence assay. It is filed as cell-based. The procedure, abridged: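 HEK-293 cells were transiently transfected with human MOP and CB1 cDNA (16 μg per 2 million cells) and seeded into chamber slides 24 h later. After a further 24 h, cells were exposed to ligand (1 μM) for 30 min. They were then fixed in 4% paraformaldehyde and incubated overnight at 4°C with MOP- and CB1-selective primary antibodies. Fluorescent secondaries (red MOP, green CB1) were applied, and receptor location was imaged by confocal microscopy.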

The test system of assay [7] is Mus musculus. As to the kind of experiment: Reduction in tolerance acquisition in ICR-CD1 mouse assessed as compound antinociception effect at 125 to 2500 pmol, icv administered on day 1 and repeated on day 2 measured on day 2 by radiant heat tail flick test. Type of assay: functional. Also noted: scale not given: the % may be the effect or the level left. The gist of the method: as §2

The test system of assay [8] is Mus musculus. The assay can be described thus: Antinociceptive activity against intrathecally dosed ICR-CD1 mouse by radiant heat tail flick test. Type of assay: functional. The procedure, abridged: as §1
In assay [9] the test system is Mus musculus. The assay can be described thus: Antinociceptive activity in ICR-CD1 mouse at 2500 pmol, icv by radiant heat tail flick test. Type of assay: functional.
Assay [10] has as its system Mus musculus. The assay can be described thus: Antinociceptive activity in ICR-CD1 mouse at 2500 pmol administered intrathecally by radiant heat tail flick test. It is filed as functional.
Assay [11] deals with Mus musculus. The assay can be described thus: Reduction in tolerance acquisition in ICR-CD1 mouse assessed as compound antinociception effect at 125 to 2500 pmol, icv administered on day 1 measured after 24 hrs by radiant heat tail flick test. Also noted: scale not given: the % may be the effect or the level left. It is filed as functional.
Assay [12] deals with Mus musculus. The assay can be described thus: Reduction in tolerance acquisition in ICR-CD1 mouse assessed as compound antinociception effect at 125 to 2500 pmol, icv administered on day 1 and repeated after 48 hrs measured on day 3 by radiant heat tail flick test. Type of assay: functional. Also noted: scale not given: the % may be the effect or the level left.
Assay [13] deals with Mus musculus. The assay can be described thus: Antinociceptive activity in ICR-CD1 mouse at 250 pmol, icv by radiant heat tail flick test. Type of assay: functional.
The subject of assay [14] is Mus musculus. The assay can be described thus: Antinociceptive activity in ICR-CD1 mouse at 250 pmol administered intrathecally by radiant heat tail flick test. Type of assay: functional.

Results on eight molecules are retold here after ChEMBL document CHEMBL2401645, “Bivalent ligands that target μ opioid (MOP) and cannabinoid1 (CB1) receptors are potent analgesics devoid of tolerance” (2013).

Activity calls are given as the source filed them. The calls are words filed in the database; no cut-off is given here.

On to `CNC(=O)COCC(=O)NCCCCCNC(=O)COCC(=O)N[C@H]1CC[C@@]2(O)[C@H]3Cc4ccc(O)c5c4[C@@]2(CCN3C)[C@H]1O5`, for which the results for the ED50 in the assay on Mus musculus [1] and with Mus musculus [8] were 108 pmol and 106 pmol, respectively. Further, the Activity in the assay with Mus musculus [2] is recorded as 39.54%; in the assay with Mus musculus [4], 75.98%; in the assay on Mus musculus [5], 82.15%; in the assay on Mus musculus [7] it was 24.14%. In addition, in the assay on Mus musculus [3], the “Ratio ED50” value turned out to be 1.01. For the same molecule, the result in assay [6] was Active.
For `Cc1c(C(=O)NN2CCCCC2)nn(-c2ccc(Cl)cc2Cl)c1-c1ccc(Cl)cc1`, the outcome in the assay on Mus musculus [9] and in the assay with Mus musculus [10] was inactive.
In the case of `Cc1c(C(=O)NC2CCN(C(=O)COCC(=O)NCCNC(=O)COCC(=O)N[C@H]3CC[C@@]4(O)[C@H]5Cc6ccc(O)c7c6[C@@]4(CCN5C)[C@H]3O7)CC2)nn(-c2ccc(Cl)cc2Cl)c1-c1ccc(Cl)cc1`, the ED50 in the assay on Mus musculus [1] amounted to 55 pmol; in the assay with Mus musculus [8] it was 42 pmol. Besides, the Activity in the assay on Mus musculus [2] was determined as 72.5%; with Mus musculus [4], 98.33%; in the assay with Mus musculus [5] it was 83.47%; with Mus musculus [7], 66.99%. The “Ratio ED50” value in the assay on Mus musculus [3] is recorded as 1.31. For the same molecule, the outcome in assay [6] was Active.
For `Cc1c(C(=O)NC2CCN(C(=O)COCC(=O)NCCCCCCCNC(=O)COCC(=O)N[C@H]3CC[C@@]4(O)[C@H]5Cc6ccc(O)c7c6[C@@]4(CCN5C)[C@H]3O7)CC2)nn(-c2ccc(Cl)cc2Cl)c1-c1ccc(Cl)cc1`, the ED50 came to 9 pmol in the assay with Mus musculus [1] and 5 pmol in the assay with Mus musculus [8]. The Activity turned out to be 87.91% with Mus musculus [2]; 47% in the assay on Mus musculus [11]; 72.81% in the assay with Mus musculus [12]; 92.2% in the assay on Mus musculus [4]; 89.75% in the assay on Mus musculus [5]. In the assay with Mus musculus [3], the “Ratio ED50” value came to 1.8. The outcome in [6] was inactive.
`CNC(=O)COCC(=O)NCCCCNC(=O)COCC(=O)N1CCC(NC(=O)c2nn(-c3ccc(Cl)cc3Cl)c(-c3ccc(Cl)cc3)c2C)CC1`: the Activity with Mus musculus [13], with Mus musculus [14], in the assay with Mus musculus [9] and in the assay with Mus musculus [10] was 20% in each case. For the same molecule, the outcome in assay [6] was inactive.
In the case of `Cc1c(C(=O)NC2CCN(C(=O)COCC(=O)N[C@H]3CC[C@@]4(O)[C@H]5Cc6ccc(O)c7c6[C@@]4(CCN5C)[C@H]3O7)CC2)nn(-c2ccc(Cl)cc2Cl)c1-c1ccc(Cl)cc1`, the ED50 in the assay with Mus musculus [1] was determined as 523 pmol; in the assay with Mus musculus [8], 27 pmol. Besides, the Activity with Mus musculus [2] amounted to 73.41%; in the assay with Mus musculus [4] it was 81.72%; in the assay with Mus musculus [5] it was 77.72%; in the assay with Mus musculus [7] it was 63.7%. The “Ratio ED50” value in the assay on Mus musculus [3] is reported as 19.48. Moreover, in assay [6], the result was Active.
For the molecule `Cc1c(C(=O)NC2CCN(C(=O)N[C@H]3CC[C@@]4(O)[C@H]5Cc6ccc(O)c7c6[C@@]4(CCN5C)[C@H]3O7)CC2)nn(-c2ccc(Cl)cc2Cl)c1-c1ccc(Cl)cc1`, the values for the ED50 with Mus musculus [1] and with Mus musculus [8] were 1219 pmol and 559 pmol, respectively. For the same molecule, the Activity in the assay with Mus musculus [2] worked out at 66.01%; in the assay with Mus musculus [4], 73.55%; in the assay on Mus musculus [5], 64.27%; with Mus musculus [7], 33.85%. Further, the “Ratio ED50” value in the assay with Mus musculus [3] is given as 2.18.
As to `Cc1c(C(=O)NC2CCN(C(=O)COCC(=O)NCCCCCCNC(=O)COCC(=O)N[C@H]3CC[C@@]4(O)[C@H]5Cc6ccc(O)c7c6[C@@]4(CCN5C)[C@H]3O7)CC2)nn(-c2ccc(Cl)cc2Cl)c1-c1ccc(Cl)cc1`, the results for the ED50 in the assay on Mus musculus [1] and in the assay with Mus musculus [8] were 189 pmol and 19 pmol, respectively. Also, the Activity in the assay on Mus musculus [2] was 79.58%; in the assay with Mus musculus [4] it was 78.51%; in the assay with Mus musculus [5], 95.43%; with Mus musculus [7], 86.33%. In addition, the “Ratio ED50” value in the assay with Mus musculus [3] amounted to 9.86. Moreover, in assay [6], the outcome was Active.
